Key:
MDA-MB-231 xenografts = experiment: Xenograft model of TNBC, tumor growth; format: in vivo, SCID mice; conditions: 10 mg/kg iv twice a week for 2 weeks, vs vehicle control
Summary of the method: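 Female SCID mice (7–8 weeks) given s.c. rear-flank 1×10^6 MDA-MB-231 cells in 0.1 mL 50% Matrigel. At 100 mm3, randomized (eight per group). Dosed via tail vein twice weekly for 2 weeks with free or SMA-micelle test compound, or vehicle (100 μL; SMA in NaOH, pH 7.4). Tumor volume (L×W×H) by electronic calipers, two independent measurements bi-weekly. Euthanized day 24.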

TNBC cell lines = conditions: cited from earlier work
[1] = test system: xenograft model of colon cancer; conditions: cited from earlier work

COc1cc(C=C2CN(C)CC(=Cc3cc(OC)c(OC)c(OC)c3)C2=O)cc(OC)c1OC [RL71, 3,5-bis(3,4,5-trimethoxybenzylidene)-1-methylpiperidine-4-one]
tumor growth (MDA-MB-231 xenografts): unable to suppress tumor growth | apoptosis and cell cycle effect (TNBC cell lines; 1 µM, several TNBC cell lines): induced apoptosis and elicited G2/M phase cell cycle arrest | cytotoxic potency relative to curcumin (TNBC cell lines; greater than curcumin): 20 fold | body weight ([1]; 4 mg/kg, after 15 days): nonsignificant loss of body weight | tumor growth ([1]; 4 mg/kg/day intraperitoneally for 14 days): significantly suppressed tumor growth | liver or spleen weight ([1]; intraperitoneal administration for 2 weeks): did not alter liver or spleen weight | growth rate of colon tumors following treatment ([1]; over 15 days, 4 mg/kg/day ip): 400%
